# Measured values taken from ChEMBL document CHEMBL5058577, “EUbOPEN Chemogenomics Library 2 (Multiplex)” (2022).
# System: U2OS
# Assay: Multiplex assay against U2OS
# Format: toxicity, cell-based
# Conditions: human
# Outline: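 Live cells were stained at seeding with Hoechst33342, BioTracker Green Microtubule Cytoskeleton Dye, MitoTracker Red and Annexin V Alexa Fluor 680, then imaged on a CQ1 microscope at 37°C and 5% CO2 after compound addition. CellPathfinder machine-learning gating split cells into Hoechst high-intensity objects or normal cells. Normal cells were split into healthy, pyknosed or fragmented nuclei, and pyknosed cells into mitotic or apoptotic. Tubulin, mitochondrial-mass and membrane-permeability phenotypes are per cents of healthy-nucleus cells.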
# [1] = 12 h, 1 µM, compound concentration 1 uM, replicate 1
# [2] = 12 h, 1 µM, compound concentration 1 uM, replicate 2
# [3] = 12 h, 10 µM, compound concentration 10 uM, replicate 1
# [4] = 12 h, 10 µM, compound concentration 10 uM, replicate 2
# [5] = 24 h, 1 µM, compound concentration 1 uM, replicate 1
# [6] = 24 h, 1 µM, compound concentration 1 uM, replicate 2
# [7] = 24 h, 10 µM, compound concentration 10 uM, replicate 1
# [8] = 24 h, 10 µM, compound concentration 10 uM, replicate 2
# [9] = 48 h, 1 µM, compound concentration 1 uM, replicate 1
# [10] = 48 h, 1 µM, compound concentration 1 uM, replicate 2
# [11] = 48 h, 10 µM, compound concentration 10 uM, replicate 1
# [12] = 48 h, 10 µM, compound concentration 10 uM, replicate 2
compound,measurement,setting,value
COCCn1c(C)c(C)s/c1=N\C(=O)C1C(C)(C)C1(C)C,Population Apoptotic (%),[1],88%
same,Population Fragmented Nuclei (%),[1],24%
same,Population Healthy Nuclei (%),[1],69%
same,Population Hoechst High Intensity Objects (%),[1],0%
same,Population Membrane Permeable-Phenotype (%),[1],8%
same,Population Mitochondria Different-Phenotype (%),[1],1%
same,Population Mitotic Cells (%),[1],11%
same,Population Normal (%),[1],99%
same,Population Pyknosed Nuclei (%),[1],6%
same,Population Tubulin-Different-Phenotype (%),[1],3%
same,Total Cell Count,[1],271
same,Population Apoptotic (%),[2],71%
same,Population Fragmented Nuclei (%),[2],20%
same,Population Healthy Nuclei (%),[2],74%
same,Population Membrane Permeable-Phenotype (%),[2],11%
same,Population Mitochondria Different-Phenotype (%),[2],3%
same,Population Mitotic Cells (%),[2],28%
same,Population Normal (%),[2],100%
same,Population Pyknosed Nuclei (%),[2],5%
same,Population Tubulin-Different-Phenotype (%),[2],5%
same,Total Cell Count,[2],135
same,Population Apoptotic (%),[3],73%
same,Population Fragmented Nuclei (%),[3],33%
same,Population Healthy Nuclei (%),[3],52%
same,Population Hoechst High Intensity Objects (%),[3],2%
same,Population Membrane Permeable-Phenotype (%),[3],10%
same,Population Mitochondria Different-Phenotype (%),[3],4%
same,Population Mitotic Cells (%),[3],26%
same,Population Normal (%),[3],97%
same,Population Pyknosed Nuclei (%),[3],13%
same,Population Tubulin-Different-Phenotype (%),[3],5%
same,Total Cell Count,[3],220
same,Population Apoptotic (%),[4],80%
same,Population Fragmented Nuclei (%),[4],20%
same,Population Healthy Nuclei (%),[4],68%
same,Population Hoechst High Intensity Objects (%),[4],0%
same,Population Membrane Permeable-Phenotype (%),[4],9%
same,Population Mitochondria Different-Phenotype (%),[4],3%
same,Population Mitotic Cells (%),[4],20%
same,Population Normal (%),[4],100%
same,Population Pyknosed Nuclei (%),[4],11%
same,Population Tubulin-Different-Phenotype (%),[4],4%
same,Total Cell Count,[4],135
same,Population Apoptotic (%),[5],89%
same,Population Fragmented Nuclei (%),[5],18%
same,Population Healthy Nuclei (%),[5],75%
same,Population Hoechst High Intensity Objects (%),[5],0%
same,Population Membrane Permeable-Phenotype (%),[5],5%
same,Population Mitochondria Different-Phenotype (%),[5],3%
same,Population Mitotic Cells (%),[5],10%
same,Population Normal (%),[5],99%
same,Population Pyknosed Nuclei (%),[5],6%
same,Population Tubulin-Different-Phenotype (%),[5],2%
same,Total Cell Count,[5],314
same,Population Apoptotic (%),[6],83%
same,Population Healthy Nuclei (%),[6],77%
same,Population Membrane Permeable-Phenotype (%),[6],9%
same,Population Mitotic Cells (%),[6],16%
same,Population Pyknosed Nuclei (%),[6],3%
same,Population Tubulin-Different-Phenotype (%),[6],4%
same,Total Cell Count,[6],157
same,Population Apoptotic (%),[7],80%
same,Population Fragmented Nuclei (%),[7],28%
same,Population Healthy Nuclei (%),[7],58%
same,Population Hoechst High Intensity Objects (%),[7],1%
same,Population Membrane Permeable-Phenotype (%),[7],8%
same,Population Mitochondria Different-Phenotype (%),[7],8%
same,Population Mitotic Cells (%),[7],19%
same,Population Normal (%),[7],98%
same,Population Pyknosed Nuclei (%),[7],12%
same,Population Tubulin-Different-Phenotype (%),[7],2%
same,Total Cell Count,[7],257
same,Population Apoptotic (%),[8],88%
same,Population Fragmented Nuclei (%),[8],21%
same,Population Healthy Nuclei (%),[8],66%
same,Population Membrane Permeable-Phenotype (%),[8],10%
same,Population Mitochondria Different-Phenotype (%),[8],1%
same,Population Mitotic Cells (%),[8],11%
same,Population Tubulin-Different-Phenotype (%),[8],9%
same,Total Cell Count,[8],141
same,Population Apoptotic (%),[9],94%
same,Population Fragmented Nuclei (%),[9],12%
same,Population Healthy Nuclei (%),[9],79%
same,Population Hoechst High Intensity Objects (%),[9],1%
same,Population Membrane Permeable-Phenotype (%),[9],5%
same,Population Mitochondria Different-Phenotype (%),[9],2%
same,Population Mitotic Cells (%),[9],5%
same,Population Normal (%),[9],98%
same,Population Pyknosed Nuclei (%),[9],8%
same,Population Tubulin-Different-Phenotype (%),[9],4%
same,Total Cell Count,[9],459
same,Population Apoptotic (%),[10],100%
same,Population Fragmented Nuclei (%),[10],15%
same,Population Membrane Permeable-Phenotype (%),[10],9%
same,Population Mitochondria Different-Phenotype (%),[10],1%
same,Population Mitotic Cells (%),[10],0%
same,Population Pyknosed Nuclei (%),[10],4%
same,Population Tubulin-Different-Phenotype (%),[10],5%
same,Total Cell Count,[10],218
same,Population Apoptotic (%),[11],81%
same,Population Fragmented Nuclei (%),[11],22%
same,Population Healthy Nuclei (%),[11],62%
same,Population Hoechst High Intensity Objects (%),[11],2%
same,Population Membrane Permeable-Phenotype (%),[11],11%
same,Population Mitochondria Different-Phenotype (%),[11],4%
same,Population Mitotic Cells (%),[11],18%
same,Population Normal (%),[11],97%
same,Population Pyknosed Nuclei (%),[11],14%
same,Population Tubulin-Different-Phenotype (%),[11],5%
same,Total Cell Count,[11],305
same,Population Apoptotic (%),[12],96%
same,Population Fragmented Nuclei (%),[12],15%
same,Population Healthy Nuclei (%),[12],71%
same,Population Hoechst High Intensity Objects (%),[12],1%
same,Population Membrane Permeable-Phenotype (%),[12],4%
same,Population Mitotic Cells (%),[12],4%
same,Population Normal (%),[12],98%
same,Population Pyknosed Nuclei (%),[12],12%
same,Population Tubulin-Different-Phenotype (%),[12],2%
same,Total Cell Count,[12],206
